# Results published in ChEMBL document CHEMBL1124764, “Cytotoxicity and antitumor activity of some tetrahedral bis(diphosphino)gold(I) chelates” (J Med Chem, 1990).
# System: B16
# Experiment: (§1) In vivo maximum increase in lifespan produced in mice bearing ip B16 melanoma implanted tumor
# Assay type: functional, organism-based
# Settings: Mus musculus
# How it was run: (§2)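 M5076 sarcoma or B16 melanoma was maintained by serial transplantation in syngeneic mice and implanted ip. B6D2F1 mice received complexes ip daily for 10 days at five log-spaced doses encompassing the MTD. Activity was scored as increase in median lifespan versus untreated controls, at MTD; >25% ILS counted as active.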
row,Substance,ILS [%]
1,"Bis [1,2-bis(diphenylphosphino)ethane] gold (I) Chloride Hydrate [listing 1 of 2 here]",38

# System: B16
# Experiment: In vitro concentration which inhibits cloning efficiency of B16 melanoma cells by 50% on a 2-h exposure was determined.
# Assay type: functional, cell-based, Mus musculus
# Settings: not given
# How it was run: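 Clonogenic assay with B16 melanoma cells grown in monolayer culture. Cells were exposed to drug for 2 h, either in medium containing 10% fetal calf serum or in serum-free medium, and then cloned. IC50 is the concentration cutting cloning efficiency by 50%.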
row,IC50 [µM],Substance
1,4.5,"Bis [1,2-bis(diphenylphosphino)ethane] gold (I) Chloride Hydrate [listing 2 of 2 here]"
2,4,"Bis [1,2-bis(diphenylphosphino)ethane] gold (I) Nitrate [listing 1 of 2 here]"
3,2,"Bis [1,2-bis(diphenylphosphino)ethene] gold (I) Chloride [listing 1 of 2 here]"
4,0.6,"Bis [1,2-bis(diphenylphosphino)propane] gold (I) Chloride [listing 1 of 2 here]"
5,5,"Bis [(1-diphenylphosphino, 2-diethyl) ethane] gold (I) Chloride [listing 1 of 2 here]"

# System: not listed separately
# Experiment: as §1
# Assay type: organism-based
# Settings: not given
# How it was run: as §2
row,Substance,ILS [%]
1,"Bis [1,2-bis(diphenylphosphino)ethene] gold (I) Chloride [listing 2 of 2 here]",35
2,"Bis [1,2-bis(diphenylphosphino)propane] gold (I) Chloride [listing 2 of 2 here]",34
3,"Bis [1,2-bis(dipyridine-2-ylphosphino)ethane] gold (I) Chloride Hydrate; chloride",43
4,CISPLATIN,75

# System: M5076
# Experiment: In vivo maximum increase in lifespan produced in mice bearing M5076 reticulum cell sarcoma implanted tumor
# Assay type: functional
# Settings: Mus musculus
# How it was run: as §2
row,Substance,ILS [%]
1,"Bis [1,2-bis(diphenylphosphino)ethane] gold (I) Chloride Hydrate [listing 1 of 2 here]",57
2,"Bis [1,2-bis(diphenylphosphino)ethane] gold (I) Iodide Hydrate",52
3,"Bis [1,2-bis(diphenylphosphino)ethene] gold (I) Chloride [listing 2 of 2 here]",69
4,"Bis [1,2-bis(diphenylphosphino)propane] gold (I) Chloride [listing 2 of 2 here]",116
5,"Bis [(1-diphenylphosphino, 2-diethyl) ethane] gold (I) Chloride [listing 2 of 2 here]",46
6,CISPLATIN,103

# System: Mus musculus
# Experiment: In vivo maximally tolerated dose for B6D2F mice on an every day ip for 10 days regimen.
# Assay type: functional, organism-based
# Settings: not given
# How it was run: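 B6D2F1 mice with ip-implanted M5076 reticulum cell sarcoma or B16 melanoma, kept by serial transplant in syngeneic mice. Complex dissolved in minimal DMA or ethanol plus equal saline, with Cremophor-EL if it precipitated. Made just before use and given ip daily for 10 days at five log-spaced doses spanning the MTD. Activity judged by median lifespan prolongation.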
row,Substance,MTD (uM day-1 kg-1)
1,"Bis [1,2-bis(diphenylphosphino)ethane] gold (I) Chloride Hydrate [listing 1 of 2 here]",2
2,"Bis [1,2-bis(diphenylphosphino)ethane] gold (I) Iodide Hydrate",2
3,"Bis [1,2-bis(diphenylphosphino)ethene] gold (I) Chloride [listing 2 of 2 here]",2
4,"Bis [1,2-bis(diphenylphosphino)propane] gold (I) Chloride [listing 2 of 2 here]",2
5,"Bis [1,2-bis(dipyridine-2-ylphosphino)ethane] gold (I) Chloride Hydrate; chloride",8
6,"Bis [1,2-bis(dipyridine-4-ylphosphino)ethane] gold (I) Chloride Hydrate; chloride",4
7,"Bis [1-dipphenyl,2-phenylmethylphosphino)ethane] gold (I) Chloride Hydrate; chloride",2
8,"Bis [(1-diphenylphosphino, 2-diethyl) ethane] gold (I) Chloride [listing 2 of 2 here]",2
9,CISPLATIN,5

# System: P388
# Experiment: In vivo maximally tolerated dose for B6D2F1 mice on an ip P388 leukemia every day for 5 days regimen
# Assay type: functional, organism-based
# Settings: Mus musculus
# How it was run: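 B6D2F1 mice inoculated ip with 10⁶ P388 leukemia cells. Complex in DMA or ethanol plus saline, with Cremophor-EL if needed, 0.5 mL, freshly made. Given ip days 1–5 starting 24 h after inoculation, at five log-spaced doses to find the MTD. Groups of six; untreated and cisplatin controls. Mortality checked daily for 45 days; end points MST and ILS.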
row,Substance,MTD (uM day-1 kg-1)
1,"Bis [1,2-bis(diphenylphosphino)ethane] gold (I) 2-hydroxy-1-ethane sulphonate",2
2,"Bis [1,2-bis(diphenylphosphino)ethane] gold (I) Bromide Hydrate",2
3,"Bis [1,2-bis(diphenylphosphino)ethane] gold (I) Chloride Hydrate [listing 1 of 2 here]",3
4,"Bis [1,2-bis(diphenylphosphino)ethane] gold (I) Iodide Hydrate",2
5,"Bis [1,2-bis(diphenylphosphino)ethane] gold (I) Methanesulfonate",2
6,"Bis [1,2-bis(diphenylphosphino)ethane] gold (I) Nitrate [listing 2 of 2 here]",3
7,"Bis [1,2-bis(diphenylphosphino)ethene] gold (I) Chloride [listing 2 of 2 here]",2
8,"Bis [1,2-bis(diphenylphosphino)propane] gold (I) Chloride [listing 2 of 2 here]",3
9,"Bis [1,2-bis(dipyridine-2-ylphosphino)ethane] gold (I) Chloride Hydrate; chloride",8
10,"Bis [1,2-bis(dipyridine-4-ylphosphino)ethane] gold (I) Chloride Hydrate; chloride",6
11,"Bis [1,2-bis[bis(3-fluorophenyl)phosphino)ethane] gold (I) Chloride",10
12,"Bis [1,2-bis[bis(4-fluorophenyl)phosphino)ethane] gold (I) Chloride",3
13,"Bis [1,2-bis[bis(5-H-dibenzophospholyl)ethane] gold (I) Nitrate",4
14,"Bis [1-dipphenyl,2-phenylmethylphosphino)ethane] gold (I) Chloride Hydrate; chloride",3
15,"Bis [(1-diphenylphosphino, 2-diethyl) ethane] gold (I) Chloride [listing 2 of 2 here]",4
16,CISPLATIN,7

# System: P388
# Experiment: In vivo maximum increase in lifespan produced in mice bearing ip P388 leukemia
# Assay type: functional, organism-based
# Settings: Mus musculus
# How it was run: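 B6D2F1 mice were inoculated ip with 10⁶ P388 leukemia cells. Complexes in DMA or ethanol plus saline (Cremophor-EL if precipitating) were given ip in 0.5 mL on days 1–5, starting 24 h after inoculation, at five log-spaced doses. Untreated and cisplatin controls were included. Mice were monitored daily for 45 days. ILS = % increase in median survival versus untreated controls, at MTD; >30% counted as active.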
row,Substance,ILS [%]
1,"Bis [1,2-bis(diphenylphosphino)ethane] gold (I) 2-hydroxy-1-ethane sulphonate",78
2,"Bis [1,2-bis(diphenylphosphino)ethane] gold (I) Bromide Hydrate",83
3,"Bis [1,2-bis(diphenylphosphino)ethane] gold (I) Chloride Hydrate [listing 1 of 2 here]",83
4,"Bis [1,2-bis(diphenylphosphino)ethane] gold (I) Iodide Hydrate",150
5,"Bis [1,2-bis(diphenylphosphino)ethane] gold (I) Methanesulfonate",81
6,"Bis [1,2-bis(diphenylphosphino)ethane] gold (I) Nitrate [listing 2 of 2 here]",90
7,"Bis [1,2-bis(diphenylphosphino)ethene] gold (I) Chloride [listing 2 of 2 here]",92
8,"Bis [1,2-bis(diphenylphosphino)propane] gold (I) Chloride [listing 2 of 2 here]",89
9,"Bis [1,2-bis(dipyridine-2-ylphosphino)ethane] gold (I) Chloride Hydrate; chloride",75
10,"Bis [1,2-bis[bis(3-fluorophenyl)phosphino)ethane] gold (I) Chloride",55
11,"Bis [1,2-bis[bis(4-fluorophenyl)phosphino)ethane] gold (I) Chloride",50
12,"Bis [1,2-bis[bis(5-H-dibenzophospholyl)ethane] gold (I) Nitrate",61
13,"Bis [1-dipphenyl,2-phenylmethylphosphino)ethane] gold (I) Chloride Hydrate; chloride",65
14,"Bis [(1-diphenylphosphino, 2-diethyl) ethane] gold (I) Chloride [listing 2 of 2 here]",54
15,CISPLATIN,125
